Test results: ChEMBL document CHEMBL4477204, “Tetrahydroisoquinoline-Derived Urea and 2,5-Diketopiperazine Derivatives as Selective Antagonists of the Transient Receptor Potential Melastatin 8 (TRPM8) Channel Receptor and Antiprostate Cancer Agents” (J Med Chem, 2016)
The source made the active and inactive calls. The calls are words filed in the database; no cut-off is given here.

How the values were obtained:
[1] = target: T1, Transient receptor potential cation channel subfamily M member 8 (Rattus norvegicus, UniProt Q8R455); experiment: Antagonist activity at recombinant rat TRPM8 expressed in HEK293 cells assessed as inhibition of icilin-induced intracellular calcium accumulation preincubated for 5 mins followed by icilin addition by Fluo-4-AM probe-based spectrofluorimetric assay; format: cell-based
T1 sequence (Q8R455 whole entry): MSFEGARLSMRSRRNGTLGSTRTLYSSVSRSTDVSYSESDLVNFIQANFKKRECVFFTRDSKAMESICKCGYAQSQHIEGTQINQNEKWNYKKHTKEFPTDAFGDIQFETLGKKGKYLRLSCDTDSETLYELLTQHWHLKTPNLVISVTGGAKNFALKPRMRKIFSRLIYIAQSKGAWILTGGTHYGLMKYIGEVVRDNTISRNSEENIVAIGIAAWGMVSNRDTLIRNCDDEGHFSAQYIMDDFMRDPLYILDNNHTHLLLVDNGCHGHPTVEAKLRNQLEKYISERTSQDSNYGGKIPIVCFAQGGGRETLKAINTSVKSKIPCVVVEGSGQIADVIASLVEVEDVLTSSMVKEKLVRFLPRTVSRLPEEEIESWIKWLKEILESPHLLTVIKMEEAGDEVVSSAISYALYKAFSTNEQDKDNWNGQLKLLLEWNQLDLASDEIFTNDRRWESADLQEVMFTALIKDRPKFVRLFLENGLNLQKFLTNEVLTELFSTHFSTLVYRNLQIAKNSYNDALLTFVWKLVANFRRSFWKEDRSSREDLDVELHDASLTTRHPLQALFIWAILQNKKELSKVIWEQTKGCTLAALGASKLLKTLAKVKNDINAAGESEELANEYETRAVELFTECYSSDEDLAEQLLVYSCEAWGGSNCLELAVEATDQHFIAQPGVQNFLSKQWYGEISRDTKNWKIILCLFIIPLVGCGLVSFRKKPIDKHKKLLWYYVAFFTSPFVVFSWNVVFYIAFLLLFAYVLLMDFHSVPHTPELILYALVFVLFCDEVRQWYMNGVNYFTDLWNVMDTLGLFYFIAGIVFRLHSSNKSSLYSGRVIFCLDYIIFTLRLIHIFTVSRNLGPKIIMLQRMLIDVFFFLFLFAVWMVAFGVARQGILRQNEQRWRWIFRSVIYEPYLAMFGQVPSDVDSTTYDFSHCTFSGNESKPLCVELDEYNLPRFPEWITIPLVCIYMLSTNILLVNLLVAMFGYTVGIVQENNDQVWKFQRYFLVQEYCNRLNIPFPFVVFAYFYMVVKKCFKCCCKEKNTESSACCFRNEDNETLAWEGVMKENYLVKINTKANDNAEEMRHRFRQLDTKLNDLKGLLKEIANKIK
Outline: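 HEK-293 cells stably expressing the listed TRP channel (human TRPV1; rat TRPM8, TRPA1, TRPV2, TRPV3 or TRPV4) were Fluo-4-AM loaded (4 µM, 1 h, 25 °C) and suspended in Tyrode's buffer pH 7.4. Compound was added 5 min before agonist: icilin 0.25 µM (TRPM8), capsaicin 0.1 µM (TRPV1), AITC 100 µM (TRPA1), LPC 3 µM (TRPV2), thymol 100 µM (TRPV3), 4α-PDD 1 µM (TRPV4). Agonist alone was taken as 100%. IC50 from sigmoidal fit, at least triplicate.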

[2] = target: T1, Transient receptor potential cation channel subfamily M member 8; experiment: Agonist activity at recombinant rat TRPM8 expressed in HEK293 cells assessed as increase in intracellular calcium accumulation by Fluo-4-AM probe-based spectrofluorimetric assay; format: cell-based
Outline: (§1)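 HEK-293 cells stably expressing rat TRPM8 were loaded with Fluo-4-AM (4 µM, 0.02% Pluronic F-127) for 1 h at 25 °C in serum-free EMEM. They were then washed and suspended in Tyrode's buffer pH 7.4 in a stirred cuvette. [Ca2+]i fluorescence (ex 488/em 516 nm) was read before and after compound addition. Wild-type HEK-293 response was subtracted. Efficacy is expressed versus 4 µM ionomycin; EC50 comes from a sigmoidal fit.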

[3] = target: Transient receptor potential cation channel subfamily M member 8 (Rattus norvegicus) (UniProt Q8R455); experiment: Agonist activity at recombinant rat TRPM8 expressed in HEK293 cells assessed as increase in intracellular calcium accumulation up to 10 uM by Fluo-4-AM probe-based spectrofluorimetric assay; format: cell-based; outline: as §1
Chain of Transient receptor potential cation channel subfamily M member 8 (Rattus norvegicus) (Q8R455 whole entry, looked up): as the sequence (Q8R455 whole entry) above

[4] = target: Transient receptor potential cation channel subfamily M member 8 (Rattus norvegicus) (UniProt Q8R455); experiment: Agonist activity at recombinant rat TRPM8 expressed in HEK293 cells assessed as increase in intracellular calcium accumulation by Fluo-4-AM probe-based spectrofluorimetric assay relative to ionomycin; format: cell-based; outline: as §1
in vitro = conditions: C57BL/6, mouse, liver microsomes

| IC50 [1] [µM] | EC50 ([2]; hek293) | Activity [3] | EC50 ([2]; read-out: EC50) [µM] | Activity [4] [%] | CLint scaled at 1 h, 3 µM (in vitro) [mL/min/kg] | SMILES |
| --- | --- | --- | --- | --- | --- | --- |
| > 50 | Not Active |  |  |  |  | COc1ccc(CCNC(=O)N2CCc3cc(OC)c(OC)cc3C2c2cccc([N+](=O)[O-])c2)cc1OC (configuration not stated) |
| 31.7 | Not Active |  |  |  |  | COc1ccc(CCNC(=O)N2CCc3cc(OC)c(OC)cc3C2c2ccc(Cl)cc2)cc1OC (configuration not stated) |
| 22.9 | Not Active |  |  |  |  | COc1cc2c(cc1OC)C(c1cccc(-c3cccc([N+](=O)[O-])c3)n1)=NCC2 |
| > 50 | Not Active |  |  |  |  | CCC1c2cc(OC)c(OC)cc2CCN1C(=O)NCCc1ccc(OC)c(OC)c1 (configuration not stated) |
| 35.2 | Not Active |  |  |  |  | COc1ccc(/C=C2\NC(=O)[C@@H]3Cc4cc(OC)c(OC)cc4[C@@H](c4cccc([N+](=O)[O-])c4)N3C2=O)cc1OC |
| 42.4 | Not Active |  |  |  |  | COc1ccc(/C=C2\NC(=O)[C@@H]3Cc4cc(OC)c(OC)cc4[C@@H](c4ccc(Br)cc4)N3C2=O)cc1OC |
| > 50 |  | inactive | 26.1 | 15.3 |  | CCC1c2cc(OC)c(OC)cc2CCN1C(=O)NCCc1cc(OC)c(OC)cc1C(CC)S(=O)(=O)c1ccc(C)cc1 (configuration not stated) |
| 10.6 | Not Active |  |  |  |  | COc1cc2c(cc1OC)[C@@H](c1ccc(C(F)(F)F)cc1)N(C(=O)N1CCc3cc(OC)c(OC)cc3[C@@H]1c1ccc(C(F)(F)F)cc1)CC2 |
| 1.2 | Not Active |  |  |  | 39.6 | COc1ccc(CCNC(=O)N2CCc3cc(OC)c(OC)cc3C2c2ccccc2)cc1OC (configuration not stated) |
| > 50 | Not Active |  |  |  |  | COc1cc2c(cc1OC)[C@@H](c1ccc(F)cc1)N(C(=O)N1CCc3cc(OC)c(OC)cc3[C@@H]1c1ccc(F)cc1)CC2 |
| 39.3 | Not Active |  |  |  |  | COc1ccc(/C=C2\NC(=O)[C@@H]3Cc4cc(OC)c(OC)cc4[C@@H](c4ccccc4Cl)N3C2=O)cc1OC |
| > 50 | Not Active |  |  |  |  | COc1ccc(CCNC(=O)NCCc2ccc(OC)c(OC)c2)cc1OC |
| > 50 | Not Active |  |  |  |  | CCCC1c2cc(OC)c(OC)cc2CCN1C(=O)NCCc1ccc(OC)c(OC)c1 (configuration not stated) |
| 12.8 |  | inactive | 15.9 | 14.7 |  | COc1ccc(/C=C2\NC(=O)[C@@H]3Cc4cc(OC)c(OC)cc4[C@@H](c4ccccc4)N3C2=O)cc1OC |
| 48.2 | Not Active |  |  |  |  | COc1ccc(CCNC(=O)N2CCc3cc(OC)c(OC)cc3C2c2ccc(Br)cc2)cc1OC (configuration not stated) |
| > 50 | Not Active |  |  |  |  | COc1cc2c(cc1OC)[C@@H](c1ccc(Oc3ccc([N+](=O)[O-])cc3)cc1)N(C(=O)N1CCc3cc(OC)c(OC)cc3[C@@H]1c1ccc(Oc3ccc([N+](=O)[O-])cc3)cc1)CC2 |
| > 50 | Not Active |  |  |  |  | COc1cc2c(cc1OC)C(c1ccc(C(F)(F)F)cc1)N(C(C)=O)CC2 (configuration not stated) |

| IC50 [1] [µM] | EC50 ([2]; hek293) | Activity [3] | EC50 ([2]; read-out: EC50) [µM] | Activity [4] [%] | CLint scaled at 1 h, 3 µM (in vitro) [mL/min/kg] | SMILES |
| --- | --- | --- | --- | --- | --- | --- |
| > 50 | Not Active |  |  |  |  | COc1cc2c(cc1OC)[C@H](c1ccc3ccccc3c1)N(C(=O)N1CCc3cc(OC)c(OC)cc3[C@@H]1c1ccc3ccccc3c1)CC2 (racemic) |
| > 50 | Not Active |  |  |  |  | COc1cc2c(cc1OC)C(c1ccc([N+](=O)[O-])cc1[N+](=O)[O-])NCC2 (racemic) |
| 8.5 | Not Active |  |  |  |  | CCC[C@H]1c2cc(OC)c(OC)cc2CCN1C(=O)N1CCc2cc(OC)c(OC)cc2[C@@H]1CCC (racemic) |
| > 50 | Not Active |  |  |  |  | COc1cc2c(cc1OC)C(c1cccc(-c3cccc([N+](=O)[O-])c3)n1)NCC2 (racemic) |
| > 50 | Not Active |  |  |  |  | COc1cc2c(cc1OC)[C@H](c1ccc(Oc3ccc([N+](=O)[O-])cc3)cc1)N(C(=O)N1CCc3cc(OC)c(OC)cc3[C@@H]1c1ccc(Oc3ccc([N+](=O)[O-])cc3)cc1)CC2 (racemic) |
| 0.18 | Not Active |  |  |  | 10.1 | COc1cc2c(cc1OC)[C@H](c1ccc(C(F)(F)F)cc1)N(C(=O)N1CCc3cc(OC)c(OC)cc3[C@@H]1c1ccc(C(F)(F)F)cc1)CC2 (racemic) |
| 30.6 | Not Active |  |  |  |  | COc1ccc(OC)c(C[C@@H]2NC(=O)[C@@H]3Cc4c(OC)ccc(OC)c4[C@@H](/C=C/c4ccccc4)N3C2=O)c1 (racemic) |
| 2.2 | Not Active |  |  |  | 19.1 | COc1cc2c(cc1OC)[C@H](c1ccc(Br)cc1)N(C(=O)N1CCc3cc(OC)c(OC)cc3[C@@H]1c1ccc(Br)cc1)CC2 (racemic) |
| 19.8 | Not Active |  |  |  | 52.9 | COc1cc2c(cc1OC)[C@H](c1ccccc1Cl)N(C(=O)N1CCc3cc(OC)c(OC)cc3[C@@H]1c1ccccc1Cl)CC2 (racemic) |
| 46.1 | Not Active |  |  |  |  | COc1ccc(CCNC(=O)N2CCc3cc(OC)c(OC)cc3C2c2ccccc2Cl)cc1OC (racemic) |
| 43.7 | Not Active |  |  |  |  | COc1cc2c(cc1OC)[C@H](c1cccc(-c3cccc([N+](=O)[O-])c3)n1)N(C(=O)N1CCc3cc(OC)c(OC)cc3[C@@H]1c1cccc(-c3cccc([N+](=O)[O-])c3)n1)CC2 (racemic) |
| 44.4 | Not Active |  |  |  |  | COc1cc2c(cc1OC)[C@H](c1cccc([N+](=O)[O-])c1)N(C(=O)N1CCc3cc(OC)c(OC)cc3[C@@H]1c1cccc([N+](=O)[O-])c1)CC2 (racemic) |
| > 50 |  | inactive | 14.2 | 22.7 |  | COc1cc2c(cc1OC)[C@H](c1ccc([N+](=O)[O-])cc1)N(C(=O)N1CCc3cc(OC)c(OC)cc3[C@@H]1c1ccc([N+](=O)[O-])cc1)CC2 (racemic) |
| 3.2 |  | inactive | 20.8 | 26.6 |  | COc1cc(C[C@@H]2NC(=O)[C@@H]3Cc4c(OC)c(C)c(OC)c(OC)c4[C@H](/C=C/c4ccccc4)N3C2=O)c(OC)c(C)c1OC (racemic) |
| > 50 | Not Active |  |  |  |  | COc1cc(C[C@@H]2NC(=O)[C@H](Cc3cc(OC)c(OC)c(C)c3OC)NC2=O)c(OC)c(C)c1OC (racemic) |
| 8.8 | Not Active |  |  |  |  | COc1c(C)c(OC)c(OC)c2c1C[C@H]1C(=O)N3[C@@H](Cc4c(OC)c(C)c(OC)c(OC)c4[C@@H]3/C=C/c3ccccc3)C(=O)N1[C@H]2/C=C/c1ccccc1 (racemic) |
| > 50 | Not Active |  |  |  |  | COc1cc2c(cc1OC)C(c1ccc(Cl)cc1)NCC2 (racemic) |

| SMILES | IC50 [1] [µM] | EC50 ([2]; hek293) | Activity [3] | EC50 ([2]; read-out: EC50) [µM] | Activity [4] [%] | CLint scaled at 1 h, 3 µM (in vitro) [mL/min/kg] |
| --- | --- | --- | --- | --- | --- | --- |
| COc1cc2c(cc1OC)[C@H](c1ccc([N+](=O)[O-])cc1[N+](=O)[O-])N(C(=O)N1CCc3cc(OC)c(OC)cc3[C@@H]1c1ccc([N+](=O)[O-])cc1[N+](=O)[O-])CC2 (racemic) | > 50 | Not Active |  |  |  |  |
